Experimental data from ChEMBL document CHEMBL1157608, “The discovery of 4-{1-[({2,5-dimethyl-4-[4-(trifluoromethyl)benzyl]-3-thienyl}carbonyl)amino]cyclopropyl}benzoic acid (MK-2894), a potent and selective prostaglandin E2 subtype 4 receptor antagonist” (J Med Chem, 2010).

What was measured:
[1] = molecular target: T1, Prostaglandin E2 receptor EP1 subtype (Rattus norvegicus, UniProt P70597); test: Displacement of [3H]PGE2 from rat EP1 receptor expressed in HEK293-EBNA cells by scintillation counting; type: cell-based
T1 sequence (P70597 whole entry): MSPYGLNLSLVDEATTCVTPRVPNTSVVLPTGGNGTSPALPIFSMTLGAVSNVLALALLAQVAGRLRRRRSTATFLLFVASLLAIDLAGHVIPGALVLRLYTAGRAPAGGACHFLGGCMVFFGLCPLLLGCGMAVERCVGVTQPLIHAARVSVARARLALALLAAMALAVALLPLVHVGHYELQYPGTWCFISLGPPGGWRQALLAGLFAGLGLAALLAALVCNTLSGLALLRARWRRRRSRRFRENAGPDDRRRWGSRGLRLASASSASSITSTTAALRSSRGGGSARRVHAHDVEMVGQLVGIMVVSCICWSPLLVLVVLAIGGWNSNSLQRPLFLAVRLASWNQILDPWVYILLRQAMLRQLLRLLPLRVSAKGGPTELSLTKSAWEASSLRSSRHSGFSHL
In short: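 Radioligand binding on membranes from HEK 293(EBNA) clonal lines overexpressing each prostanoid receptor, using the respective 3H-prostaglandin or thromboxane ligand; EP4 binding also run with 10% human serum; Ki as means of at least three experiments (rEP2, rEP3 n = 1).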

[2] = system: Rattus norvegicus; test: Plasma concentration in complete Freund's adjuvant-induced Sprague-Dawley rat inflammatory pain model at 0.1 mg/kg/day, po; type: ADME, organism-based; set-up: route oral; settings: in vivo
In short: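 Adjuvant-induced arthritis in rats: CFA injected into primary paw on day 0; oral dosing in 0.5% methocel once daily for 9 days starting day 9; secondary paw swelling measured; plasma levels taken 24 h after final dose; n = 7/group; 1-way ANOVA/Dunnett's vs vehicle.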

[3] = Half life in C57BL/6 mouse at 5 mg/kg, iv; type: ADME, organism-based; set-up: dose 5 mg/kg, route intravenous; settings: in vivo
In short: (§1)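 Overnight-fasted animals dosed po in 0.5% methocel or iv in 60% PEG 200; plasma from serial blood samples stored at -10 °C, protein-precipitated with equal volume acetonitrile/0.1% formic acid, analysed by LC/MS/MS with internal standard against spiked blank-plasma standards; Cmax from po data, half-life from iv data.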

[4] = Plasma clearance in Beagle dog at 5 mg/kg, po and 1 mg/kg, iv; type: ADME, organism-based, Canis lupus familiaris; in short: as §1

Ki [1]: > 29 µM
concentration [2]: 4 nM
half-life [3]: 900 min
clearance [4]: 3.2 mL/min/kg
SMILES: Cc1sc(C)c(C(=O)NC2(c3ccc(C(=O)O)cc3)CC2)c1Cc1ccc(C(F)(F)F)cc1
